Screening results from PubChem BioAssay.
KCNQ1 inh: inhibitors of human KCNQ1 channel, primary screen, cell-based, thallium flux, high-throughput. CHO-K1 KCNQ1, FluxOR thallium flux fluorescence; stronger effect = higher value. B-score at 10 µM. Potassium voltage-gated channel subfamily KQT member 1 (Homo sapiens), P51787. actives 1.3% (n = 310,000);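 active = compounds whose thallium flux B-score, printed positive for inhibition, exceeds three library SD while starting fluorescence stays within three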;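 also: channel opened by potassium depolarization with thallium stimulus after 20 min compound exposure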
Target sequence (P51787 whole entry, looked up): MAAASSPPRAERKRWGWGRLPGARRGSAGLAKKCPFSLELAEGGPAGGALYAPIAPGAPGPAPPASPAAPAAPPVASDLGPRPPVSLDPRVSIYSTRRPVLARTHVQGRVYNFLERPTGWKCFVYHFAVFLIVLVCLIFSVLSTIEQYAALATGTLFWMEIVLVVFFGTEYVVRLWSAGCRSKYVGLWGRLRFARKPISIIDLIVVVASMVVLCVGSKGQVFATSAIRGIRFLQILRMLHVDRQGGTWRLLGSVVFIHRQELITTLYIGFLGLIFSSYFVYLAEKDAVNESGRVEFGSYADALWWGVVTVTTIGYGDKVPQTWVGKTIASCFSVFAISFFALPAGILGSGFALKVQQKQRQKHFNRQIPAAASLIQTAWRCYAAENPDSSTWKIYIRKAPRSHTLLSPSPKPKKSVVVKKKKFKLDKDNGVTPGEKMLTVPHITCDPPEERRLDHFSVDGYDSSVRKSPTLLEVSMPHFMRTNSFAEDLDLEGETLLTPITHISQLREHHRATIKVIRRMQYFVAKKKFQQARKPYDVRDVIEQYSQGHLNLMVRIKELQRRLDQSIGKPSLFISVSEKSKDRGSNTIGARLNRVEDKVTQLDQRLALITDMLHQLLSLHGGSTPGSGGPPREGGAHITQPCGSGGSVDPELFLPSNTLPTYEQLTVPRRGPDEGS
KCNK3 inh: human KCNK3 channel inhibitors, primary screen, CHO cells, FluxOR thallium flux, B-score; FluxOR fluorescence; stronger effect = lower value; B-score at 10 µM; actives 0.84% (n = 340,000); AID 602410, 2012;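 active = B-score under library mean minus 4 SD, starting fluorescence ratio at most library mean plus 5 SD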;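 also: more negative B-score means stronger inhibition of thallium flux through KCNK3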
hERG rescue: hERG rescue from dofetilide block, primary screen, cell-based, CHO-hERG, FluxOR thallium flux, dofetilide IC70 | dofetilide IC70 present | Voltage-gated inwardly rectifying potassium channel KCNH2 (Homo sapiens), Q12809 | activation (rescue from dofetilide block), less the hit threshold, % at 10 µM | actives 0.51% (n = 310,000);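 active = activation above the mean of controls blocked by dofetilide plus 5 SD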;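 also: thallium influx through hERG after potassium depolarization seen as dye fluorescence rise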
KCNQ1 act: potentiators or activators of KCNQ1 channel, primary screen, cell-based, thallium flux, high-throughput. Potassium voltage-gated channel subfamily KQT member 1 (Homo sapiens), P51787. CHO-K1 KCNQ1, thallium flux FluxOR fluorescence; stronger effect = higher value. B-score at 10 µM. actives 0.35% (n = 310,000);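 active = fluorescence ratio B-score, a plate-corrected score, at least three library SD, with initial intensity B-score within 5 SD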
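Material: CHO-K1 cells stably expressing KCNQ1. Medium: assay buffer for compound exposure, DMSO matched across wells. Reagent: K+/Tl+ depolarizing stimulus. Compound dosing: single-concentration screen. Times: 37 °C overnight plating, 90-min dark dye load, 20-min compound pretreatment. Technique: FluxOR Tl+ flux fluorescence.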
KCNK9 block: KCNK9 potassium channel inhibitors, primary screen, HEK293 cells, thallium flux | Potassium channel subfamily K member 9 (Homo sapiens), Q9NPC2 | FluxOR thallium flux fluorescence; stronger effect = lower value | B-score at 10 µM | actives 1.2% (n = 310,000) | AID 488922, 2010;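 active = ratio B-score over 3 SD below the library mean, with starting fluorescence within 5 SD of its mean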;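 also: negative B-score means less thallium flux so channel inhibition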
KCC2 mod: KCC2 cotransporter modulators, thallium flux, primary screen, cell-based, HEK293 KCC2, FluoZin-2 fluorescence, MLSMR. Solute carrier family 12 member 5 (Homo sapiens), Q9H2X9. KCC2 cells, thallium flux FluoZin-2 fluorescence. B-score of Tl+ flux slope (higher = more flux/activation; lower = inhibition) at 10 µM. actives 2.2% (n = 190,000). AID 1456, 2008;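 active = thallium flux slope and its plate-corrected score both differing from the plate sample mean at a set confidence after two filtering rounds, in either direction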;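 also: slope of fluorescence scaled to starting intensity during 10 to 20 s after thallium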
* = called active by the depositor; i = inactive; . = no result given. The list is not random: actives were taken first. Their share in the collection is about 4.1%.

SMILES	KCNQ1 inh	KCNK3 inh	hERG rescue	KCNQ1 act	KCNK9 block	KCC2 mod
O=C(Nc1cccc(NC(=O)c2ccc(-c3cccc(Br)c3)o2)c1)c1ccco1	i	i	-27.4	i	-11.6*	-1.06
CCOc1ccc2nc(/N=C/c3nc(-c4ccc(Br)cc4)oc3O)sc2c1	i	i	6.7*	25*	i	4.61
NS(=O)(=O)c1cccc(NC(=O)COC(=O)CNC(=O)c2ccc(-c3ccccc3)cc2)c1	.	i	.	.	.	.
CC(=NNC(=O)CSCC(=O)NN=C(C)c1ccccc1)c1ccccc1	.	i	.	.	.	.
Cc1c(N2C(=O)/C(=C/c3cccc4ccccc34)SC2=S)c(=O)n(-c2ccccc2)n1C	i	i	-8.1	i	i	-6.8*
O=C(CNC(=O)c1ccc(Cl)cc1Cl)OCCOc1ccccc1F	.	i	.	.	.	.
CCCCCCCCNC(=O)/C(C#N)=C/c1ccccc1[N+](=O)[O-]	7*	i	-11.7	i	i	-0.577
O=C(CNCc1ccccc1)Nc1cccc(Cl)c1Cl	i	i	-5.5	i	i	.
CC(C)(C)C1CCC(=NNC(=O)c2cc3c(s2)CCCC3)CC1 (stereo not given)	i	i	-1.1	i	i	-0.458
O=C(NN=c1c(=O)c2ccccc2c1=O)c1ccccc1	i	i	-7.9	i	i	8.65*
O=c1ccc(-c2nc3ccccc3n2Cc2ccc(Cl)cc2)c[nH]1	i	i	-11.8	10*	i	.
CCOC(=O)C(CCSC)Nc1nc(Cl)nc(Nc2ccc(Cl)cc2)n1 (stereo not given)	i	i	-7.3	i	i	.
Cc1csc(NC(=O)CSc2nnc(CCNC(=O)c3cccs3)n2C)n1	i	i	-10.2	i	i	0.0298
COc1ccc(C(C)(C)C)cc1NC(=O)COC(=O)CSCc1c(C)noc1C	.	i	.	.	.	.
CC(C)(C)NC(=O)C(=O)NNC(=O)COc1ccc(Br)cc1	i	i	5.1*	8*	i	20.2*
C[C@]12c3[nH]c4ccc(Cl)cc4c3CCN1C(=O)[C@@H](CC(=O)NCCC1=CCCCC1)C[C@@H]2C(=O)N1CCOCC1	.	i	.	.	.	.
COc1ccc(/C=N/Nc2cc(C)nc(-n3nc(C)cc3C)n2)cc1	i	i	-17.4	i	-6.66*	0.836
COc1cc(NC(=O)c2csc(-c3ccncc3)n2)cc(C(=O)Nc2cccc(C(F)(F)F)c2)c1	11*	i	-26.4	i	i	-0.233
O=C(COc1ccc(Cl)cc1)NC1CC1	i	i	0.5	i	i	.
COc1ccc(-c2cc(C(F)(F)F)nc(S(C)(=O)=O)n2)cc1	6*	i	-11.4	i	i	0.189
Cc1ccc(CN2CC(C(=O)NNC(=O)c3ccc(F)cc3)CC2=O)cc1 (stereo not given)	.	i	.	.	.	.
COc1ccccc1C(=O)NNC(=O)C(=O)NC1CCCCC1	i	i	20.8*	20*	i	.
O=C(c1cc(-c2ccc(Cl)cc2)nc2ccccc12)N1CCC1	8*	i	-27.1	i	i	.
N#CC1=C(N)Oc2cc(O)c(Cl)cc2C1c1ccccc1F (stereo not given)	14*	i	-46.0	i	i	.
COc1ccc(-c2cc(C(F)(F)F)nc(N)n2)cc1	i	i	-9.6	i	i	0.542
SMILES	KCNQ1 inh	KCNK3 inh	hERG rescue	KCNQ1 act	KCNK9 block	KCC2 mod
O=C(Nc1ccc2c(c1)OCO2)C1CCCN1C(=O)Nc1ccccc1F (stereo not given)	i	i	5.6*	i	i	-0.137
CC(C)(C)N(Cc1ccccc1)C(=O)COC(=O)c1ccc(S(=O)(=O)N2CCOCC2)cc1	.	i	.	.	.	.
O=C(CN1CCCN(S(=O)(=O)c2ccc(Br)s2)CC1)Nc1ccc(Cl)cc1	i	-9.34*	-11.7	i	i	.
Cc1cc(C)n2nc(SCC(=O)NC(=O)c3ccc(OC(F)F)cc3)nc2n1	.	i	.	.	.	.
Brc1ccc2c(c1)OCCOCCOc1cc(Br)ccc1OCCOCCOCCO2	6*	i	-22.5	i	-7.69*	.
O=C(O)/C=C/c1cn(-c2ccccc2)nc1-c1ccc(-c2ccc([N+](=O)[O-])cc2)o1	i	i	10.8*	i	i	-1.65
CCOc1ccc2nc(/N=C/c3c(C)[nH]n(-c4ccccc4)c3=O)sc2c1	i	i	57.5*	55*	i	76.8*
CN(c1ccccc1)c1nc(N)c([N+](=O)[O-])c(Nc2ccccc2F)n1	i	i	-2.9	i	-6.89*	.
CCN(CC)S(=O)(=O)c1ccc(N2CCCC2)c(NC(=O)C2=NN(c3ccccc3)C(=O)CC2)c1	.	i	.	.	.	.
COc1ccc(S(=O)(=O)N2CCOCC2)cc1NC(=O)C1CCCCN1S(=O)(=O)c1ccccc1 (stereo not given)	.	i	.	.	.	.
CC(C)(C)n1nc2c(c1NC(=O)COc1ccc(Cl)cc1)CS(=O)(=O)C2	i	i	-8.2	i	i	-0.694
CCCN(CC1CC1)C(=S)Nc1ccccc1F	i	i	11.1*	i	i	-0.602
COc1ccc(C(CC(=O)c2ccccc2)CC(=O)c2ccccc2)cc1	i	i	-2.8	i	-7.15*	-0.439
OC(CN1CCCCCC1)CN(c1ccccc1)c1ccccc1 (stereo not given)	i	i	-4.7	i	i	.
O=C(O)c1ccccc1NS(=O)(=O)c1ccccc1C(F)(F)F	i	i	-6.2	i	i	-0.0774
COc1ccccc1-c1cnnc(N/N=C/c2ccc(-c3cccc(Br)c3)o2)n1	i	i	-6.4	i	-6.82*	1.04
CCCc1cc(=O)oc2cc(OCC(=O)NCCc3ccc(S(N)(=O)=O)cc3)ccc12	i	i	-13.2	i	i	.
COCCNC(=O)C(=O)NNC(=O)c1ccccc1OC	10*	i	-15.5	i	i	.
CN(CC(O)CN)CC(O)CN1CCCCC1 (stereo not given)	i	i	5.7*	i	i	0.044
COc1ccc(NC2CCCN(C(=O)c3ccc(C(C)=O)cc3)C2)cc1 (stereo not given)	i	i	-10.6	i	i	.
O=C(OCc1cc(=O)n2c(n1)sc1ccccc12)c1cccc(O)c1	i	i	-10.7	i	i	-0.0518
